From ChEMBL document CHEMBL1134763, “Oxidation of N(omega)-hydroxyarginine analogues by NO-synthase: the simple, non amino acid N-butyl N'-hydroxyguanidine is almost as efficient an NO precursor as N(omega)-hydroxyarginine” (J Med Chem, 2001)

What was measured:
Type in all cases: functional
[1] = target: Nitric oxide synthase 1 (Homo sapiens) (UniProt P29475); experiment: Formation of Nitric Oxide by Nitric Oxide synthase I(% relative to NOHA)
Summary of the method: (§1)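 Purified recombinant NOS (5–50 nM) at 37 °C in 50 mM HEPES pH 7.4 with 1 mM test compound, 1 mM NADPH, 100 μM BH4, 100 U/mL SOD, 100 U/mL catalase, 12–15 μM oxyhemoglobin and 5 mM DTT. NOS I and NOS III runs also contained 1 mM CaCl2 and 10 μg/mL calmodulin. NO was read spectrophotometrically as oxyhemoglobin-to-methemoglobin conversion. Initial rates are given as % of the NOHA rate.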

[2] = target: T1, Nitric oxide synthase, inducible (Mus musculus) (UniProt P29477); experiment: Formation of Nitric Oxide by Nitric Oxide synthase II(% relative to NOHA); summary of the method: as §1
T1 sequence (whole entry): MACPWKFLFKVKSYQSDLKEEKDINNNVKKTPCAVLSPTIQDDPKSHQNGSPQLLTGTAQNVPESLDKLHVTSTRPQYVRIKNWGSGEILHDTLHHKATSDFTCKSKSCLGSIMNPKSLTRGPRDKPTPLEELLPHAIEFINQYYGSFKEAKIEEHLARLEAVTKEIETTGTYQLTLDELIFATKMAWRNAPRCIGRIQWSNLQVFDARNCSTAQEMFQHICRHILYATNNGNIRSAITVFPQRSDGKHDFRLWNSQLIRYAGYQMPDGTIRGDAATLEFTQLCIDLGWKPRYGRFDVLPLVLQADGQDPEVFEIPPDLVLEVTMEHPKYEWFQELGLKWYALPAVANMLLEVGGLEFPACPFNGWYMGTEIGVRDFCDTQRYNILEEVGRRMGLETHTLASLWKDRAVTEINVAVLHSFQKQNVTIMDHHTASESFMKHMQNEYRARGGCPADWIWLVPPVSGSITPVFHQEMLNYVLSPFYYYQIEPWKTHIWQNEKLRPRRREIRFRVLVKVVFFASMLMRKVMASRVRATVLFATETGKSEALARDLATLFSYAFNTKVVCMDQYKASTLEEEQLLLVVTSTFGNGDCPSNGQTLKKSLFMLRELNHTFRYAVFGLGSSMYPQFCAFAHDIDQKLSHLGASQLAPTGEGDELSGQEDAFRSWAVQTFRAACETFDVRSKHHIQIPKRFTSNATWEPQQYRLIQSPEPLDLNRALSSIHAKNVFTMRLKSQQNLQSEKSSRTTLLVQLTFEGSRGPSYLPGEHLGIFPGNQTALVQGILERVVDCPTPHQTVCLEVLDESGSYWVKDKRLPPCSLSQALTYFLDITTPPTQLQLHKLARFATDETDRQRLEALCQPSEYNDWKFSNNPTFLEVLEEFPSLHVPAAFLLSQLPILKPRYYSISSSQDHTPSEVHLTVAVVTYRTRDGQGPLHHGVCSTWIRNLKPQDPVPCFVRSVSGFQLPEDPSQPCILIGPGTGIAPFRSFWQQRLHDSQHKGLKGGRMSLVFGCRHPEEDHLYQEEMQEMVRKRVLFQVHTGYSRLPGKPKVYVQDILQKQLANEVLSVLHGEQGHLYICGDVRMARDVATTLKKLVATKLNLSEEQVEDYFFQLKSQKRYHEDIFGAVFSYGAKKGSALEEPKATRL

[3] = target: T1, Nitric oxide synthase, inducible (Mus musculus); experiment: (§2) Compound was evaluated for the kinetic constants for Nitric Oxide formation from oxidation by NOS II
Summary of the method: (§3)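 Recombinant purified NOS II was run in the hemoglobin assay at 37 °C in 50 mM HEPES pH 7.4 with NADPH, BH4, SOD, catalase and DTT, over varying substrate concentrations. Initial NO-formation rates gave saturation kinetics. Km (μM) and kcat (min⁻¹) were derived from Lineweaver-Burk plots, and kcat/Km is expressed in μM⁻¹ min⁻¹.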

[4] = target: T2, Nitric oxide synthase 3 (Homo sapiens) (UniProt P29474); experiment: Formation of Nitric Oxide by Nitric Oxide synthase III(% relative to NOHA); summary of the method: as §1
T2 sequence (whole entry): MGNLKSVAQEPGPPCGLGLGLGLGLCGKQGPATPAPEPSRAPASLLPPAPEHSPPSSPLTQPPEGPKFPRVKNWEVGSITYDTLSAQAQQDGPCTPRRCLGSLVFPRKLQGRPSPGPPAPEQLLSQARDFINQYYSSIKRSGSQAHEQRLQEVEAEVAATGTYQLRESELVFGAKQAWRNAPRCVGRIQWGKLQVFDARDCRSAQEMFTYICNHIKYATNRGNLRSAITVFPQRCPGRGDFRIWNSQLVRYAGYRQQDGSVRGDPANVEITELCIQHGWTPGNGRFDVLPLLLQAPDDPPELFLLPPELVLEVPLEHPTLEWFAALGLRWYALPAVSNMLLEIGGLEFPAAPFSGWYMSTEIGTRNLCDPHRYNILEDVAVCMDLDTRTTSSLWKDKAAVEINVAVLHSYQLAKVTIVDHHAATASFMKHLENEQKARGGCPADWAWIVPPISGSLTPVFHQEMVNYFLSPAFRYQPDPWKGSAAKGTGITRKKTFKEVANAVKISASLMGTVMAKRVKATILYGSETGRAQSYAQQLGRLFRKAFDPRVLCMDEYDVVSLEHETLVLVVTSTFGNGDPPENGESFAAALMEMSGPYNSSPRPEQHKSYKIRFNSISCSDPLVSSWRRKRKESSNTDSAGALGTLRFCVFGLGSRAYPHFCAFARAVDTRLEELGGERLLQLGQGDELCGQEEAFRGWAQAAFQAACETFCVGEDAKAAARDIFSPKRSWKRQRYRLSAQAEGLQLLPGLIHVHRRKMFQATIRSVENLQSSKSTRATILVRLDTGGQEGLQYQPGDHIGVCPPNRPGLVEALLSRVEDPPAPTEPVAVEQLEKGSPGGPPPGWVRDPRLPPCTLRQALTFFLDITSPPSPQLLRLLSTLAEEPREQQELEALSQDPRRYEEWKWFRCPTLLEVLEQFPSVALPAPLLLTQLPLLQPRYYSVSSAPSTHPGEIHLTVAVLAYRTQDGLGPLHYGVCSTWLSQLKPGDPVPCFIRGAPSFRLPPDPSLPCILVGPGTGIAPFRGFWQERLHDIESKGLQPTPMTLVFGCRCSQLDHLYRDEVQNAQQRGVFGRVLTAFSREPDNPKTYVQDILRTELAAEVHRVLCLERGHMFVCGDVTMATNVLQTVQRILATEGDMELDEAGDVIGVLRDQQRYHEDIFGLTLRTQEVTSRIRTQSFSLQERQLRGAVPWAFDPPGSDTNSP

[5] = Ratio between Km (uM) and Kcat (1/min) was determined; summary of the method: as §3
[6] = substrate: N/C(=N/CCCC(N)C(=O)O)NO; experiment: as §2; summary of the method: as §3
[7] = substrate: N/C(=N/CCCCC(N)C(=O)O)NO; experiment: as §2; summary of the method: as §3
[8] = substrate: CCCCC/N=C(/N)NO; experiment: as §2; summary of the method: as §3
[9] = substrate: N=C(NO)Nc1ccc(Cl)cc1; experiment: as §2; summary of the method: as §3
[10] = substrate: CCCCN/C(N)=N/O; experiment: as §2; summary of the method: as §3

Sequence of Nitric oxide synthase 1 (Homo sapiens) (P29475 whole entry): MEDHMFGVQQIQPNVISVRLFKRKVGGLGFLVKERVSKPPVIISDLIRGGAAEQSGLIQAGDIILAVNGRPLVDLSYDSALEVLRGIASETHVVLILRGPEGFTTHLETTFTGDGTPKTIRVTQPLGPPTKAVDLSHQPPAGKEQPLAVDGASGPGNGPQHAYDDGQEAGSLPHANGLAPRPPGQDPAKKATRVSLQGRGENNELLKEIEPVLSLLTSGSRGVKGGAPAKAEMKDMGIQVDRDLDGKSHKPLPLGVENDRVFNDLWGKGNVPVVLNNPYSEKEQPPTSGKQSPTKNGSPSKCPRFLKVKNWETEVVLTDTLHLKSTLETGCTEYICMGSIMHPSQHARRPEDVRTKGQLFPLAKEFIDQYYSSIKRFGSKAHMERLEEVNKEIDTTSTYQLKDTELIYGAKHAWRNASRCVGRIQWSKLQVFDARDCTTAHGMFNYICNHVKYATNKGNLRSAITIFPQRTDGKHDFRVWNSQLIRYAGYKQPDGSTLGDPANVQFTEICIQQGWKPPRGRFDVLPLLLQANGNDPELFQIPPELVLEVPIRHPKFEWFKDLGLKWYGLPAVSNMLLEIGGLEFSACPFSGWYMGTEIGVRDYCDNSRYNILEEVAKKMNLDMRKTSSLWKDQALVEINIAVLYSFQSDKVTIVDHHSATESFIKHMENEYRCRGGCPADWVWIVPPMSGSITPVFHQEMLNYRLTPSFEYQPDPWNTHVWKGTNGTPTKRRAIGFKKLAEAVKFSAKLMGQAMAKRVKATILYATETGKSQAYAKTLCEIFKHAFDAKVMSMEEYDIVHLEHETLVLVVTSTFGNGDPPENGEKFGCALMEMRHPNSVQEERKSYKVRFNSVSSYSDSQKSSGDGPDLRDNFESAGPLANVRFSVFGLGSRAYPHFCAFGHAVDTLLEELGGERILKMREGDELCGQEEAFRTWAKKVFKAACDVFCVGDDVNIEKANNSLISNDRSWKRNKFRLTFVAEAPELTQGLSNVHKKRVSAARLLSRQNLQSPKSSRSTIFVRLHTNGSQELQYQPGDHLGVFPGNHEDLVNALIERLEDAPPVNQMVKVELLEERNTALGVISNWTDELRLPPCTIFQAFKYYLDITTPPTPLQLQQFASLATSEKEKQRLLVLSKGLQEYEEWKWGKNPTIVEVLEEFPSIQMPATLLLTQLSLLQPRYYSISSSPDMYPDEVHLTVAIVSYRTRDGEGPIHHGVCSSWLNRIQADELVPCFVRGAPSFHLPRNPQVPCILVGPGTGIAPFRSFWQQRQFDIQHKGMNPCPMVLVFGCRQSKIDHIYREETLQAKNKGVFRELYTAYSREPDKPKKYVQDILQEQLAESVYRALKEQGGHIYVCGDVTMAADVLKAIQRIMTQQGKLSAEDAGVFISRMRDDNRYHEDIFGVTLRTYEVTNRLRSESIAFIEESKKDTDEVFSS

Molecule	Initial rates [1]	Initial rates [2]	k cat [3]	Initial rates [4]	k cat/Km [5]	Km [6]	Km [7]	Km [8]	Km [9]	Km [10]
N/C(=N/CCCC(N)C(=O)O)NO (stereo unspecified)	100	100	480 min⁻¹	100	12 µM⁻¹ min⁻¹	–	–	–	–	–
NCCCN/C(N)=N/O	< 0.5	< 0.5	–	< 0.5	–	–	–	–	–	–
CCCCC/N=C(/N)NO	34	25	280 min⁻¹	< 0.5	0.9 µM⁻¹ min⁻¹	–	–	–	–	–
NC(=NCCCC(=O)O)NO	< 0.5	< 0.5	–	< 0.5	–	–	–	–	–	–
NC(=NCCC(N)C(=O)O)NO (stereo unspecified)	< 0.5	< 0.5	–	< 0.5	–	–	–	–	–	–
CCCCCC/N=C(/N)NO	2	1	–	< 0.5	–	–	–	–	–	–
CCC/N=C(/N)NO	36	15	–	41	–	–	–	–	–	–
N/C(=N/CCCCC(N)C(=O)O)NO (stereo unspecified)	82	55	410 min⁻¹	70	2.8 µM⁻¹ min⁻¹	–	–	–	–	–
N/C(=N/CC(N)C(=O)O)NO (stereo unspecified)	< 0.5	< 0.5	–	< 0.5	–	–	–	–	–	–
N/C(=N/CCCCC(=O)O)NO	< 0.5	1	–	2	–	–	–	–	–	–
CCCCN/C(N)=N/O	65	68	320 min⁻¹	41	5.8 µM⁻¹ min⁻¹	–	–	–	–	–
NCCCC/N=C(/N)NO	2	8	–	< 0.5	–	–	–	–	–	–
N=C(NO)Nc1ccc(Cl)cc1	–	–	100 min⁻¹	–	0.2 µM⁻¹ min⁻¹	–	–	–	–	–
Nitric oxide synthase, inducible (Mus musculus), P29477 (protein) MACPWKFLFKVKSYQSDLKEEKDINNNVKKTPCAVLSPTIQDDPKSHQNGSPQLLTGTAQNVPESLDKLHVTSTRPQYVRIKNWGSGEILHDTLHHKATSDFTCKSKSCLGSIMNPKSLTRGPRDKPTPLEELLPHAIEFINQYYGSFKEAKIEEHLARLEAVTKEIETTGTYQLTLDELIFATKMAWRNAPRCIGRIQWSNLQVFDARNCSTAQEMFQHICRHILYATNNGNIRSAITVFPQRSDGKHDFRLWNSQLIRYAGYQMPDGTIRGDAATLEFTQLCIDLGWKPRYGRFDVLPLVLQADGQDPEVFEIPPDLVLEVTMEHPKYEWFQELGLKWYALPAVANMLLEVGGLEFPACPFNGWYMGTEIGVRDFCDTQRYNILEEVGRRMGLETHTLASLWKDRAVTEINVAVLHSFQKQNVTIMDHHTASESFMKHMQNEYRARGGCPADWIWLVPPVSGSITPVFHQEMLNYVLSPFYYYQIEPWKTHIWQNEKLRPRRREIRFRVLVKVVFFASMLMRKVMASRVRATVLFATETGKSEALARDLATLFSYAFNTKVVCMDQYKASTLEEEQLLLVVTSTFGNGDCPSNGQTLKKSLFMLRELNHTFRYAVFGLGSSMYPQFCAFAHDIDQKLSHLGASQLAPTGEGDELSGQEDAFRSWAVQTFRAACETFDVRSKHHIQIPKRFTSNATWEPQQYRLIQSPEPLDLNRALSSIHAKNVFTMRLKSQQNLQSEKSSRTTLLVQLTFEGSRGPSYLPGEHLGIFPGNQTALVQGILERVVDCPTPHQTVCLEVLDESGSYWVKDKRLPPCSLSQALTYFLDITTPPTQLQLHKLARFATDETDRQRLEALCQPSEYNDWKFSNNPTFLEVLEEFPSLHVPAAFLLSQLPILKPRYYSISSSQDHTPSEVHLTVAVVTYRTRDGQGPLHHGVCSTWIRNLKPQDPVPCFVRSVSGFQLPEDPSQPCILIGPGTGIAPFRSFWQQRLHDSQHKGLKGGRMSLVFGCRHPEEDHLYQEEMQEMVRKRVLFQVHTGYSRLPGKPKVYVQDILQKQLANEVLSVLHGEQGHLYICGDVRMARDVATTLKKLVATKLNLSEEQVEDYFFQLKSQKRYHEDIFGAVFSYGAKKGSALEEPKATRL	–	–	–	–	–	40 µM	146 µM	310 µM	500 µM	55 µM
